Tests used:
SH-SY5Y cells = experiment: Cytotoxicity of the ligands alone, cell viability; type: cell-based; details: 8 μM
[1] = system: p-tau-treated SH-SY5Y cells; experiment: Cytoprotective activity against p-tau, cell viability; type: cell-based, human; details: 0.5 μM p-tau overnight, compound 8 μM
In short: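 SH-SY5Y cells (passage 8–19; EMEM/F12, 10% FBS, 1% Pen-Strep) seeded 40,000/well in 24-well plates and grown overnight. Pretreated with test compound for 12 h, then exposed overnight to recombinant p-tau (E. coli BL21-expressed, heat-treated, TEV-cleaved). CCK-8 added for 2 h at 37 °C; OD read at 450 nm. Normalized to no-treatment mean; relative viability expressed against p-tau-only treatment.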

[2] = system: Xbp1s, P58ipk, ATF4 expression in SH-SY5Y cells; experiment: qRT-PCR of ER stress response induced by tunicamycin or thapsigargin; type: cell-based, human; details: 24 h
[3] = system: ATF4, CHOP, GADD34, TRB3 expression in SH-SY5Y cells; experiment: qRT-PCR of ER stress-associated pro-apoptotic factors in p-tau-treated cells; type: cell-based, human; details: p-tau 0.5 μM plus ligand 5 μM, 24 h
p-tau = p-tau (Homo sapiens, UniProt P10636); experiment: Transmission electron microscopy of p-tau; details: p-tau 10 μM, 24 h incubation, 37 °C, Tris pH 7.4
p-tau, sequence (P10636 1-412 isoform P10636-7): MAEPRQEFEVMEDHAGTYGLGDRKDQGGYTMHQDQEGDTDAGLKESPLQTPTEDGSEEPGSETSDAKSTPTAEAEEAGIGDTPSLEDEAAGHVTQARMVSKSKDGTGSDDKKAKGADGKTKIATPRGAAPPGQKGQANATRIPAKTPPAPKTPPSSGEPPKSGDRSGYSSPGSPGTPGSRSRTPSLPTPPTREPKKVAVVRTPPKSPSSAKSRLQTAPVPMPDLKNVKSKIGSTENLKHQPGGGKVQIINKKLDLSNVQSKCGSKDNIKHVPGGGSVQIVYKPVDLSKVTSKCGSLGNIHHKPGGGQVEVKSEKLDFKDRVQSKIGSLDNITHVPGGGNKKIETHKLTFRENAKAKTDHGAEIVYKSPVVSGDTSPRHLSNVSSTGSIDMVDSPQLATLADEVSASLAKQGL

[4] = system: spliced Xbp1 mRNA, BiP, ERdj4 expression in SH-SY5Y cells; experiment: qRT-PCR of ER stress markers and UPR mediators in p-tau-treated cells; type: cell-based, human; details: p-tau 0.5 μM plus ligand 5 μM, 24 h
[5] = system: p-tau-treated SH-SY5Y cells; experiment: Cell morphology by contrast microscopy; type: cell-based, human; details: p-tau 0.5 μM plus ligand 1 5 μM, 24 h
[6] = system: TNFα, IL1β, IRF3 expression in SH-SY5Y cells; experiment: qRT-PCR of pro-inflammatory factors in p-tau-treated cells; type: cell-based, human; details: p-tau 0.5 μM plus ligand 5 μM, 24 h
heparanase = details: previous report; cited from earlier work

Row | SMILES | cytotoxicity of the compound alone (SH-SY5Y cells) | relative viability [1] | Tg-induced ER stress response (Xbp1s, P58ipk, ATF4) ([2]; Tg 0.5 μM plus ligand 1 5 μM) | Tm-induced ER stress response (Xbp1s, P58ipk, ATF4) ([2]; Tm 5 μg/mL plus ligand 1 5 μM) | expression of ATF4, CHOP, GADD34 and TRB3 [3] | morphology of p-tau (TEM) (p-tau) | expression of spliced Xbp1 mRNA, BiP and ERdj4 (p-tau-induced ER stress response/UPR) [4] | cell density and morphology [5] | p-tau-induced inflammatory response (IL1β, TNFα, IRF3 expression) [6] | heparanase inhibition (heparanase)
1 | COC(=O)[C@]12CCC(C)(C)C[C@H]1C1=CCC3[C@@]4(C)CC[C@H](O)C(C)(C)C4CC[C@@]3(C)C1(C)CC2 (stereo partly drawn) [OAME, oleanolic acid methyl ester, reference compound] | did not exhibit cytotoxicity |  |  |  |  |  |  |  |  | 
2 | COC(=O)[C@]12CCC(C)(C)C[C@H]1C1=CCC3[C@@]4(C)CC[C@H](O[C@@H]5O[C@H](COS(=O)(=O)O)[C@@H](O[C@@H]6O[C@H](C(=O)O)[C@@H](O[C@H]7O[C@H](COS(=O)(=O)O)[C@@H](O)[C@H](O)[C@H]7NS(=O)(=O)O)[C@H](O)[C@H]6O)[C@H](O)[C@H]5NS(=O)(=O)O)C(C)(C)C4CC[C@@]3(C)C1(C)CC2 (stereo partly drawn) [Compound 1, 3β-(2-N-Sulfo-2-deoxy-6-O-sulfo-α-D-glucopyranosyl-(1 → 4)-β-D-glucopyranosyluronate-(1 → 4)-2-N-sulfo-2-deoxy-6-O-sulfo-β-D-glucopyranosyloxy)-methyloleanolate] | did not exhibit cytotoxicity | around 0.6 | failed to attenuate | failed to attenuate | significantly lowered | reorganization of p-tau from an amorphous structure into more ordered clusters | strong protective effects | remarkably recovered cell density and morphology | able to protect cells | 
3 | O=C(O)[C@H]1O[C@@H](O[C@H]2[C@H](O)[C@@H](NS(=O)(=O)O)[C@H](OCCNS(=O)(=O)O)O[C@@H]2COS(=O)(=O)O)[C@H](O)[C@@H](O)[C@@H]1O[C@H]1O[C@H](COS(=O)(=O)O)[C@@H](O)[C@H](O)[C@H]1NS(=O)(=O)O [Compound 2] | did not exhibit cytotoxicity | 0.3 |  |  | did not reduce |  | did not offer protection |  | did not offer protection | potent heparanase inhibitor
4 | CN1CCc2cccc3c2[C@H]1Cc1ccc(O)c(O)c1-3 [apomorphine, reference compound] |  | 0.7 |  |  |  | reorganization of p-tau from an amorphous structure into more ordered clusters |  |  |  | 
